Compound activity from PubChem BioAssay.
RORA act: RORA (human) activation; P35398; CHO-K1 Gal4-RORA LBD luciferase reporter, luminescence; percent increase over mock-subtracted basal signal; activation, % at 10 µM; hit rate 1.5% among 65,000; AID 560;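 active = activation above the mean of all tested compounds plus 3 SD, cut at about 49% in these data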;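 note: 0% = DMSO-treated RORA cells and 100% = added signal equal to DMSO minus mock-transfected cells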
M1 antag: blocks the rat M1 muscarinic receptor response to acetylcholine; P08482; CHO-M1 cells, Fluo-4 calcium, ACh EC80 antagonist mode; hits give low values; B-score at 10 µM; hit rate 3.4% among 64,000; AID 628;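 active = calcium fluorescence response, raw or row-and-column corrected B-score, differing from the plate sample mean either way at a set confidence level, mostly lower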
Target sequence (P08482 whole entry, looked up): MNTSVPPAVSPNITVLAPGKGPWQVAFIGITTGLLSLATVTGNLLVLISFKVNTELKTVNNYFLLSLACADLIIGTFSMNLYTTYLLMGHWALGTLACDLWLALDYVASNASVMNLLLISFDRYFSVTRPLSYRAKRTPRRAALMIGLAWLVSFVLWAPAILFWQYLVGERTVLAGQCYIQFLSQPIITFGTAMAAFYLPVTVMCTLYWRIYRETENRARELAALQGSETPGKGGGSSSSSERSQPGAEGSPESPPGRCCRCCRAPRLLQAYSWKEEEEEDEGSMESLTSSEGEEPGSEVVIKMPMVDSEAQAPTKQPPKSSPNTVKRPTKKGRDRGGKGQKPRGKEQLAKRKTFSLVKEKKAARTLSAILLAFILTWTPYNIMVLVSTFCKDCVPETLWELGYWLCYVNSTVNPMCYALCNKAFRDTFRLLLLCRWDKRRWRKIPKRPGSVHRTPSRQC
D1 mod: allosteric modulators of human D1 dopamine receptor; P21728; HEK293 D1, CRE-luciferase, dopamine EC30 potentiation; actives deviate in either direction; B-score at 10 µM; hit rate 5.9% among 58,000; AID 641;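 active = luminescence count or its row- and column-corrected plate score outside the 99.7% band of the plate's sample wells, on either side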
SF-1 act: activates the human nuclear receptor SF-1; CHO-K1 Gal4-SF-1 LBD luciferase reporter; % increase over DMSO SF-1-specific signal; Q13285; activation, % at 10 µM; hit rate 1.9% among 65,000;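 active = activation above the mean activation of all tested compounds plus 3 SD, cut at about 50% in these data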
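Material: Gal4–SF-1 LBD one-hybrid luciferase reporter in CHO-K1 cells | Amount: 4,000 cells per well | Compound dosing: 10 µM single point, 1% DMSO | Schedule: 20 h compound treatment, 37 °C | Measured by: SteadyLite luciferase luminescence | Evaluation: Percent activation versus DMSO | Control set: DMSO-treated SF-1-transfected cells as negative, DMSO-treated mock-transfected cells lacking SF-1 as background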
M1 agonist: agonists of M1 muscarinic receptor | CHO-M1 cells, Fluo-4 calcium fluorescence, agonist mode; hits give high values | AID 626 | B-score at 10 µM | hit rate 3% among 64,000;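 active = fluorescence rise, raw or as B-score row- and column-corrected plate score, outside the 99.7% band of its plate's samples, either direction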
HePTP inh: human HePTP phosphatase inhibition. recombinant HePTP phosphatase activity, OD absorbance. inhibition, % at 20 µM. hit rate 0.64% among 110,000. AID 521; in the data active = inhibition above about 50%; inconclusive = no clear call, values can overlap the other calls;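 note: plate controls were vehicle for no effect and reference inhibitor for full effect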
M1 ag confirm: rat M1 muscarinic agonism, confirmation. CHO-M1 cells, Fluo-4 calcium fluorescence, agonist mode; actives lie on both sides. shares compounds with M1 agonist. fluorescence change (max-min) at 10 µM. hit rate 19% among 1,700;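 active = fluorescence change differs from the solvent-only DMSO control mean at a set confidence level in both duplicate runs; inconclusive = differs from solvent-only control mean in just one of two runs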;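 note: an EC20 dose of acetylcholine follows compound addition during the same imaging run; raw fluorescence intensity difference in instrument units with no normalization to controls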
M4 agonist ctr: counter-screen for M1 agonists: activity at rat M4 receptor. shares compounds with M1 agonist. CHO M4/Gqi5 cells, Fluo-4 calcium fluorescence, agonist mode; actives lie on both sides. fluorescence change (max-min) at 10 µM. hit rate 9% among 1,700;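 active = fluorescence change differing from the plate's solvent-only control wells at 99.7% confidence in both duplicates, whether higher or lower; inconclusive = differs from solvent controls in only one of two duplicates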
The depositor's hits bear a star; ? = inconclusive; / = no result shown. This is a sample that favours compounds with a hit; in the whole collection about 8.2% have one here.

SMILES	RORA act	M1 antag	D1 mod	SF-1 act	M1 agonist	HePTP inh	M1 ag confirm	M4 agonist ctr
COCCCNC(=O)c1ccc(Cn2c(=O)[nH]c3ccccc3c2=O)cc1	-9	0.66	0.67	8	-0.041	-12	/	/
O=C1c2ccccc2C(=O)N1CCCc1nc(-c2cccnc2)no1	-15	-0.22	-0.54	-5	-0.045	11	/	/
CC(=O)c1ccc(NC(=O)CSc2nnc(-c3ccoc3C)n2Cc2ccccc2)cc1	40	-1.1	0.52	15	27*	-5	?	-75*
O=C(O)CCc1nc(-c2ccccc2)no1	-12	0.42	-0.78	12	-0.98	7	/	/
O=C(c1ccco1)N1CCN=C1SCc1cccnc1	6	0.18	0.52	-8	-0.22	8	/	/
O=C(Nc1cccc(Cl)c1)Nc1nccs1	72*	-1.2	-1.3	32	3.5*	5	-11	?
O=C(COc1ccccc1)Nc1ncc2c(n1)CCCC2=O	-8	-0.53	1.5	-10	0.9	9	/	/
COc1ccc(-n2nc3cc(C)c(NC(=O)COc4ccc(C)cc4)cc3n2)cc1	/	/	/	/	/	6	/	/
CC(=O)c1ccc(OCCCC(=O)OCC(=O)N2CCN(c3ccccc3)CC2)cc1	-8	-0.73	-0.072	15	9.3*	-7	-0.8	-75
CCn1c(-c2ccco2)nc2ccccc21	7	-0.6	-0.49	42	1.8	5	/	/
CNC(=O)c1cc2ccc(OC)cc2oc1=O	-7	-2.3*	-1.3	12	3.8*	5	132*	93
COc1ccccc1NC(=O)CC1C(=O)NCCN1C(=O)Nc1ccc(Cl)c(Cl)c1 (stereo not drawn)	8	-0.28	-0.077	-8	-2.1*	-2	?	?
CN(Cc1cccs1)c1ncnc2sccc12	-13	-0.37	2.9	8	2.6*	2	-3.4	-87*
CCC(=O)N1CCN(c2ccccc2NC(=O)COc2ccccc2Cl)CC1	-11	-0.49	0.5	1	4.3*	-6	?	-75
O=c1cc(N2CCC3(CC2)OCCO3)[nH]c(=O)n1-c1ccc(Cl)cc1	28	0.85	0.019	-1	0.8	8	/	/
Cc1ccc(N2C(=O)[C@@H]3C(c4ccc(F)cc4)=NO[C@@H]3C2=O)cc1	-6	-0.37	0.052	24	6.6*	7	?	-35
Cc1cc(NS(=O)(=O)c2ccc(C3CCCCC3)cc2)no1	-17	0.61	0.2	-9	0.73	12	/	/
CC1CCCCC1NS(=O)(=O)c1ccc(S(=O)(=O)NCc2ccncc2)cc1 (stereo not drawn)	-69	-0.49	-1.5	-70	3.5*	9	-11	-9.6
CCN=c1sc(C(=O)NCCc2ccccc2)cc(=O)n1CC	6	-2.9*	/	-11	12*	1	-7.2	-15
CCn1c(=O)cc(OCC(=O)NCCCN2CC(C)CC(C)C2)c2ccccc21 (stereo not drawn)	-13	-0.73	-0.27	-9	2.2*	8	?	?
O=C(c1ccco1)N1CCN=C1SCc1ccccc1F	-22	1.1	0.78	-16	-3.3*	7	-15	-29
O=C(C1CC(c2ccc(F)cc2)=NO1)N1CCN(c2ccccc2)CC1 (stereo not drawn)	7	-0.56	-0.61	-7	-0.91	7	/	/
Cc1ccc(OCCN2CCN(C(=O)CCC(=O)Nc3nnc(C(C)C)s3)CC2)cc1	-6	-1.9	-0.38	-16	13*	11	5.1	0.75
CCOC(=O)C1=C(C)OC(N)=C(C#N)C1c1c(C)nn(-c2ccc(C)cc2)c1Cl (stereo not drawn)	-10	0.14	-0.96	8	3.4*	-5	1	-13
O=S(=O)(c1cccc(Cl)c1Cl)N1CCCCC1	-22	0.32	0.067	-17	-0.65	-2	/	/
SMILES	RORA act	M1 antag	D1 mod	SF-1 act	M1 agonist	HePTP inh	M1 ag confirm	M4 agonist ctr
Cc1ccc(Cn2c(=N)c(C(=O)NCc3ccco3)cc3c(=O)n4ccccc4nc32)cc1	2	-2.3	-1.3	1	-1.2	9	/	/
Cc1noc(C)c1CSc1nc2ccccc2c(=O)n1-c1ccc(F)cc1F	9	/	/	19	/	6	/	/
CCOc1ccc(S(=O)(=O)N2CCOCC2)cc1	/	/	/	/	/	7	/	/
CCOC(=O)SC1=N/C(=C\c2ccc(N(C)C)cc2)C(=O)S1	1	0.66	-0.3	-3	10*	-10	?	?
Cc1cccc(-n2c(O)c(C=NCCCN3CCOCC3)c3ccccc3c2=O)c1	-11	-0.15	-0.65	-6	-0.48	-7	/	/
O=C(CCn1c(=O)[nH]c2ccccc2c1=O)Nc1ccccc1	4	0.43	-0.28	4	11*	3	-7.7	-31
COc1ccc(C2=NOC(C(=O)N3CCN(c4ccccc4OC)CC3)C2)cc1 (stereo not drawn)	-14	-1.4	-3.5*	18	2.6*	5	-15	?
COCCNC(=O)CCCCCNS(=O)(=O)c1ccc(C)cc1	11	0.89	-0.87	-2	0.42	6	/	/
c1ccc(-n2nnnc2SCCCSc2nc3ccccc3s2)cc1	-25	-0.85	0.63	-2	27*	3	26	?
CCOC(=O)c1cc2c(=O)n3ccccc3nc2n(CCOC)c1=NC(=O)c1ccncc1	28	0.069	0.73	21	2.2*	-2	-12	-34
CC(C)OC(=O)c1c2nc3ccccc3nc2n2c1[nH]c(=O)c1ccccc12	27	0.4	0.11	-8	7.9*	-5	73*	113
Cc1[nH]nc2c1C1(CCN(Cc3ccccc3)CC1)C(C#N)=C(N)O2	-15	0.35	-0.46	0	4.1*	-4	/	/
COc1ccc(S(=O)(=O)Nc2cc(C)c(O)cc2C(C)C)cc1	-3	0.35	-1.3	-6	4.7*	7	-11	-48
CCOc1ccc(/C=C/C(=O)c2ccc(C)cc2)cc1	/	/	/	/	/	1	/	/
COc1ccc(NC(=O)c2oc3ccc(S(=O)(=O)N4CCC5(CC4)OCCO5)cc3c2C)cc1	29	-2.2	-3.3*	12	13*	-5	?	-27
COc1cc(/C=N/N2C(=O)CSC2=S)ccc1OCCOc1ccc(C(C)(C)C)cc1	/	/	/	/	/	-11	/	/
CCOC(=O)C1CCCN(C(=O)c2cnn3c(C(F)(F)F)cc(-c4ccccc4)nc23)C1 (stereo not drawn)	9	-0.38	-1.3	8	0.47	2	/	/
